# Data from ChEMBL document CHEMBL1133760, “4-(3-Chloro-4-methoxybenzyl)aminophthalazines: synthesis and inhibitory activity toward phosphodiesterase 5” (J Med Chem, 2000).
# Where a name gives a salt, the structure may show the parent alone.
# How the values were obtained:
# Sus scrofa = organism: Sus scrofa; assay: Vasorelaxant effect was evaluated on isolated porcine coronary arteries precontracted with PGF-2 alpha; assay type: functional
# Method in brief: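 Endothelium-intact porcine coronary artery strips were held in Krebs-Henseleit (37 °C, pH 7.4, 95% O2-5% CO2) at 1 g resting tension. Endothelium was verified by 10^-8 M bradykinin relaxation after 50 mM KCl contraction. Strips were contracted with 10^-5 M PGF2α, then given cumulative compound additions. Relaxation was expressed as % of the PGF2α contraction. EC50 came from log concentration curves, as the mean of two experiments.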
# Phosphodiesterase 3A [1] = molecular target: T1, Phosphodiesterase 3A (Sus scrofa, UniProt Q9XSW7); assay: Inhibition of phosphodiesterase 3 (PDE3) from porcine platelets, range 31.8-60.7
# T1 sequence (Q9XSW7 whole entry): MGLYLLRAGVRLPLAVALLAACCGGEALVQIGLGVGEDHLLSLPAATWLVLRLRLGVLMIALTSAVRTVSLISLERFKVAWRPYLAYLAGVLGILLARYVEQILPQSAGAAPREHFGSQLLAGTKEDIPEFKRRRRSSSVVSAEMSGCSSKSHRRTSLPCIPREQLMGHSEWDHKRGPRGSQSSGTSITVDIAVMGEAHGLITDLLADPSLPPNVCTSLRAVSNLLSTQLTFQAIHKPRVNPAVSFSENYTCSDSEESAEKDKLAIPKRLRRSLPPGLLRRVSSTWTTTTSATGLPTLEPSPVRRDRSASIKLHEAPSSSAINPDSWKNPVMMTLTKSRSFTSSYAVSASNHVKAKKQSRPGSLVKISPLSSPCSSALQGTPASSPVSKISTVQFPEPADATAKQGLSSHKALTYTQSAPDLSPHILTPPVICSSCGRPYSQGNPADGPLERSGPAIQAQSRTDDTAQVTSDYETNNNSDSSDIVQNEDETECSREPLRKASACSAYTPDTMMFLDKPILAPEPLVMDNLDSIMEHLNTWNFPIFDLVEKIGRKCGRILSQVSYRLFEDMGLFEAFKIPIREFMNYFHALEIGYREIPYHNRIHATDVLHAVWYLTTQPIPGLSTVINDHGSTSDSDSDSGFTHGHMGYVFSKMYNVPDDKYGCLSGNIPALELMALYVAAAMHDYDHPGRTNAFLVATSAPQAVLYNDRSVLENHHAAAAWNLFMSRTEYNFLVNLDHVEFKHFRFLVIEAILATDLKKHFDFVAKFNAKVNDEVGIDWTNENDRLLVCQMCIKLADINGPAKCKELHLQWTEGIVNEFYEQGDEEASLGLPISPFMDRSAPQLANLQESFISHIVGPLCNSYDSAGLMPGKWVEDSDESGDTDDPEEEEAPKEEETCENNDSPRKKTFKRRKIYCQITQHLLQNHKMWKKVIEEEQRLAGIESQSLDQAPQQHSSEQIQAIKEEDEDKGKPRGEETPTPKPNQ
# [2] = Inhibition of phosphodiesterase 1 (PDE1) from porcine adrenal tissue, range 51.1-108; design: species or system Sus scrofa; settings: in the assay text read “porcine aorta” for “porcine adrenal tissue”
# Method in brief: (§1)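 Two-step radioisotopic PDE activity assay (modified) with 1 µM [3H]cGMP as substrate. Enzymes were isolated from porcine tissues, and PDE5 was purified by DEAE-Toyopearl 650S chromatography. Inhibitors were diluted from DMSO into assay buffer over 10^-10 to 10^-6 M, with 1% (v/v) DMSO final. IC50 came from log concentration-inhibition curves (at least four points), as the mean of three experiments.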
# [3] = Inhibition of phosphodiesterase 1 (PDE1) from porcine adrenal tissue, range 26.5-36.7; design: species or system Sus scrofa; settings: in the assay text read “porcine aorta” for “porcine adrenal tissue”; method in brief: as §1
# Phosphodiesterase 3A [4] = molecular target: T1, Phosphodiesterase 3A; assay: Inhibition of phosphodiesterase 3 (PDE3) from porcine platelets; method in brief: as §1
# Phosphodiesterase 4A [5] = molecular target: T2, Phosphodiesterase 4A (Sus scrofa, UniProt O77823); assay: Inhibition of phosphodiesterase 4 (PDE4) from porcine liver; method in brief: as §1
# T2 sequence (O77823 whole entry): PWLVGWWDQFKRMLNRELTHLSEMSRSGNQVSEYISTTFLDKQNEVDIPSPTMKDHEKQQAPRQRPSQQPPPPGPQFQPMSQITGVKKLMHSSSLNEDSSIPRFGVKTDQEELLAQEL
# [6] = Inhibition of phosphodiesterase 1 (PDE1) from porcine adrenal tissue; assay type: tissue-based, Sus scrofa; settings: in the assay text read “porcine aorta” for “porcine adrenal tissue”; method in brief: as §1
# Phosphodiesterase 4A [7] = molecular target: T2, Phosphodiesterase 4A; assay: Inhibition of phosphodiesterase 4 (PDE4) from porcine liver, range 10.4-16.3
# Method in brief: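 PDE4 isolated from porcine liver; activity measured by a modified two-step radioisotopic assay. Compounds dissolved in DMSO and diluted in assay buffer to 10^-10 to 10^-6 M, with 1% (v/v) final DMSO. IC50 taken from logarithmic concentration-inhibition curves of at least four points, as the mean of three experiments.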
# PDE II [8] = molecular target: T3, PDE II (Sus scrofa, UniProt F1SUV3); assay: Inhibition of phosphodiesterase 2 (PDE2) from porcine adrenal
# [9] = Pharmacokinetic parameter, Bioavailability (F) after 0.3 mg/kg po administration in rats; assay type: ADME, organism-based; settings: rat, in vivo, read-out: BA
# Method in brief: (§2)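 Rats received a 0.3 mg/kg dose intravenously or orally, with n = 4 per route. Plasma pharmacokinetic parameters were then derived.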
# [10] = Pharmacokinetic parameter, Cmax (plasma conc.) after 0.3 mg/kg po administration in rats; assay type: ADME, organism-based; design: dose 0.3 mg/kg, route oral; settings: rat; method in brief: as §2
# [11] = Pharmacokinetic parameter, AUC (area under curve) after 0.3 mg/kg iv administration in rats; assay type: ADME, organism-based; design: dose 0.3 mg/kg, route intravenous; settings: rat, in vivo; method in brief: as §2
# [12] = Pharmacokinetic parameter, tmax after 0.3 mg/kg po administration in rats; assay type: ADME, organism-based; design: dose 0.3 mg/kg, route oral; settings: rat, in vivo; method in brief: as §2
# [13] = Pharmacokinetic parameter, t1/2 after 0.3 mg/kg iv administration in rats; assay type: ADME, organism-based; design: dose 0.3 mg/kg, route intravenous; settings: rat, in vivo; method in brief: as §2
# Phosphodiesterase 3A [14] = molecular target: T1, Phosphodiesterase 3A; assay: Inhibition of phosphodiesterase 3 (PDE3) from porcine platelets, range 11.4-26.9; method in brief: as §1
# Phosphodiesterase 4A [15] = molecular target: T2, Phosphodiesterase 4A; assay: Inhibition of phosphodiesterase 4 (PDE4) from porcine liver, range 1.01-1.36; method in brief: as §1
# [16] = Pharmacokinetic parameter, AUC (area under curve) after 0.3 mg/kg po administration in rats; assay type: ADME, organism-based; design: dose 0.3 mg/kg, route oral; settings: rat, in vivo; method in brief: as §2
# [17] = Inhibition of phosphodiesterase 1 (PDE1) from porcine adrenal tissue, range 20.0-34.4; design: species or system Sus scrofa; settings: in the assay text read “porcine aorta” for “porcine adrenal tissue”; method in brief: as §1
# PDE II [18] = molecular target: T3, PDE II; assay: Inhibition of phosphodiesterase 2 (PDE2) from porcine platelets, range 0.841-1.15; settings: in the assay text read “porcine adrenal” for “porcine platelets”; method in brief: as §1
smiles,measurement,setting,value
CCCc1nn(C)c2c(=O)[nH]c(-c3cc(S(=O)(=O)N4CCN(C)CC4)ccc3OCC)nc12 [SILDENAFIL CITRATE],EC50,Sus scrofa,38 nM
COc1ccc(CNc2nnc(N3CC=CCC3)c3ccc(C#N)cc23)cc1Cl,EC50,Sus scrofa,130 nM
COc1ccc(CNc2nnc(N3CCC(OC)CC3)c3ccc(C#N)cc23)cc1Cl,EC50,Sus scrofa,100 nM
OCCN(CCO)c1nc(N2CCCCC2)c2nc(N(CCO)CCO)nc(N3CCCCC3)c2n1 [DIPYRIDAMOLE],IC50,Phosphodiesterase 3A [1],44000 nM
same,IC50,[2],74500 nM
COc1ccc(CNc2nnc(N3CC[S+]([O-])CC3)c3ccc(C#N)cc23)cc1Cl,EC50,Sus scrofa,50 nM
CCCOc1ccccc1-c1nc2[nH]nnc2c(=O)[nH]1 [ZAPRINAST],IC50,[3],31200 nM
same,IC50,Phosphodiesterase 3A [4],> 100000 nM
same,IC50,Phosphodiesterase 4A [5],> 100000 nM
COc1ccc(CNc2nnc(N3CCC(O)CC3)c3ccc(Cl)cc23)cc1Cl,EC50,Sus scrofa,780 nM
COc1ccc(CNc2nnc(N3CCN(CCO)CC3)c3ccc(C#N)cc23)cc1Cl,EC50,Sus scrofa,100 nM
COc1ccc(CNc2nnc(N3CCC(CCO)CC3)c3ccc(C#N)cc23)cc1Cl,EC50,Sus scrofa,30 nM
Cc1[nH]c(=O)c(C#N)cc1-c1ccncc1 [MILRINONE],IC50,[6],> 100000 nM
same,IC50,Phosphodiesterase 4A [7],13000 nM
COc1ccc(C2CNC(=O)C2)cc1OC1CCCC1 (stereo not drawn) [ROLIPRAM],IC50,Phosphodiesterase 3A [4],> 100000 nM
same,IC50,[6],> 100000 nM
same,IC50,Phosphodiesterase 4A [5],3630 nM
same,IC50,PDE II [8],> 100000 nM
COc1ccc(CNc2nnc(N3CCC(O)CC3)c3ccc(C#N)cc23)cc1Cl.Cl,bioavailability,[9],19.5%
same,EC50,Sus scrofa,13 nM
same,Cmax,[10],25.5 ng/mL
same,AUC,[11],166 ng·h/mL
same,Tmax,[12],0.25 h
same,half-life,[13],2.2 h
same,IC50,Phosphodiesterase 3A [14],17500 nM
same,IC50,Phosphodiesterase 4A [15],1170 nM
same,AUC,[16],32.4 ng·h/mL
same,IC50,[17],26200 nM
same,IC50,PDE II [18],984 nM
COc1ccc(CNc2nnc(N3CCN(C)CC3)c3ccc(C#N)cc23)cc1Cl,EC50,Sus scrofa,320 nM
COc1ccc(CNc2nnc(N3CCC(O)CC3)c3ccc(C(F)(F)F)cc23)cc1Cl,EC50,Sus scrofa,120 nM
COc1ccc(CNc2nnc(N3CCC(C)(O)CC3)c3ccc(C#N)cc23)cc1Cl,EC50,Sus scrofa,130 nM
COc1ccc(CNc2nnc(N3CCC(C(=O)O)CC3)c3ccc(C#N)cc23)cc1Cl,EC50,Sus scrofa,170 nM
COc1ccc(CNc2nnc(N3CCNCC3)c3ccc(C#N)cc23)cc1Cl,EC50,Sus scrofa,870 nM
COc1ccc(CNc2nnc(N3CCCCC3)c3ccc(C#N)cc23)cc1Cl,EC50,Sus scrofa,39 nM
COc1ccc(CNc2nnc(N3CCC(O)CC3)c3ccc([N+](=O)[O-])cc23)cc1Cl,EC50,Sus scrofa,30 nM
COc1ccc(CNc2nnc(N3CCC(CO)CC3)c3ccc(C#N)cc23)cc1Cl,EC50,Sus scrofa,19 nM
COc1ccc(CNc2nnc(N3CCC(=O)CC3)c3ccc(C#N)cc23)cc1Cl,EC50,Sus scrofa,13 nM
